In PMC3037833 (Angewandte Chemie (International ed. in English), 2010):
Read-outs that look alike come from different tables or passages of the source. Blank lines part the entries; values can stand above or below the molecule they belong to. No end group written: not given here.

Tests used:
[1] = molecular target: T1, N1P2 (NHERF1 PDZ domain 2) (Homo sapiens, UniProt O14745); experiment: Fluorescence polarization; type: binding
T1 sequence (O14745 154-234 limits assumed): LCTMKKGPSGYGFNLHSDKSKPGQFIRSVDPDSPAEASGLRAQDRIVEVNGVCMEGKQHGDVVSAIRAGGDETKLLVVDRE
Outline: (§1)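 Test peptides were assayed by fluorescence polarization inhibition for binding to the isolated PDZ domain; the same format was applied across the five CFTR-associated PDZ domains.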

[2] = molecular target: T2, N1P1 (NHERF1 PDZ domain 1) (Homo sapiens, UniProt O14745); experiment: Fluorescence polarization; type: binding
T2 sequence (O14745 14-94 limits assumed): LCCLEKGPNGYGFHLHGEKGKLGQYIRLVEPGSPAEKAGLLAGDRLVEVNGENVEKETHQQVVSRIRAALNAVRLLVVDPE
Outline: as §1

[3] = molecular target: N2P1 (NHERF2 PDZ domain 1) (Homo sapiens, UniProt Q15599); experiment: Fluorescence polarization; type: binding
[4] = molecular target: N2P2 (NHERF2 PDZ domain 2) (Homo sapiens, UniProt Q15599); experiment: Fluorescence polarization; type: binding
iCAL366 = molecular target: T3, iCAL366 (N-terminal cysteine on peptide); experiment: fluorescence polarization competition
T3 chain: WPTSII

iCAL3610 = molecular target: T4, iCAL3610; experiment: fluorescence polarization competition
T4 chain: ANSRWPTSII

iCAL066 = molecular target: T5, iCAL066 (N-terminal cysteine on peptide); experiment: fluorescence polarization competition
T5 chain: MQTSII

iCAL056 = molecular target: T6, iCAL056 (N-terminal cysteine on peptide); experiment: fluorescence polarization competition
T6 chain: MQTSKI

SSR56 = molecular target: T7, SSR56 (Homo sapiens, N-terminal cysteine on peptide); experiment: fluorescence polarization competition
T7 chain: MQTSKL

CFTR10 = molecular target: T8, CFTR10 (Homo sapiens); experiment: fluorescence polarization competition
T8 chain: TEEEVQDTRL

SSR510 = molecular target: T9, SSR510 (Homo sapiens); experiment: fluorescence polarization competition
T9 chain: ANGLMQTSKL

iCAL368 = molecular target: T10, iCAL368; experiment: fluorescence polarization competition
T10 chain: SRWPTSII

iCAL356 = molecular target: T11, iCAL356 (N-terminal cysteine on peptide); experiment: fluorescence polarization competition
T11 chain: WQTSII

F*-iCAL36 = molecular target: T12, F*-iCAL36; experiment: fluorescence polarization
T12 chain: fluorescein-ANSRWPTSII

Molecule: CC[C@H](C)[C@H](NC(=O)[C@@H](NC(=O)[C@H](CO)NC(=O)[C@@H](NC(=O)[C@@H]1CCCN1C(=O)[C@H](Cc1c[nH]c2ccccc12)NC(=O)[C@H](CCCNC(=N)N)NC(=O)[C@H](CO)NC(=O)[C@H](CC(N)=O)NC(=O)[C@H](C)N)[C@@H](C)O)[C@@H](C)CC)C(=O)O [iCAL36_10]
Ki [1]: > 5000 µM
Ki [3]: > 5000 µM
Ki [2]: > 5000 µM
Ki [4]: > 3000 µM

Molecule: SRWPTSII [iCAL36_8]
Ki [1]: > 5000 µM
Ki ([3]; SD): 516 ± 183 µM
Ki [2]: > 5000 µM
Ki ([4]; SD): 433 ± 154 µM

B1: NHERF1 PDZ1 (protein)
chain: LPRLCCLEKGPNGYGFHLHGEKGKLGQYIRLVEPGSPAEKAGLLAGDRLVEVNGENVEKETHQQVVSRIRAALNAVRLLVVDPETDE
Ki (iCAL366): > 5000 µM
Ki (iCAL3610): > 5000 µM
Ki (iCAL066): 245 µM
Ki (iCAL056): 914 µM
Ki (SSR56): 19.3 µM
Ki (CFTR10): 0.45 µM
Ki (SSR510): 24.5 µM
Ki (iCAL368): > 5000 µM
Ki (iCAL356): 430 µM
Kd (F*-iCAL36): > 1000 µM

B4: NHERF2 PDZ2 (protein)
chain: LRPRLCHLRKGPQGYGFNLHSDKSRPGQYIRSVDPGSPAARSGLRAQDRLIEVNGQNVEGLRHAEVVASIKAREDEARLLVVDPETD
Ki (iCAL366): > 5000 µM
Ki (iCAL3610): > 3000 µM
Ki (iCAL066): 166 µM
Ki (iCAL056): 109 µM
Ki (SSR56): 10 µM
Ki (CFTR10): 0.1 µM
Ki (SSR510): 19.8 µM
Ki (iCAL368): 433 µM
Ki (iCAL356): 246 µM
Kd (F*-iCAL36): > 1000 µM

Further lines, results first:

Ki ([1]; SD): 1.9 ± 0.1 µM
Ki ([2]; SD): 0.45 ± 0.02 µM
Molecule: CC(C)C[C@H](NC(=O)[C@H](CCCNC(=N)N)NC(=O)[C@@H](NC(=O)[C@H](CC(=O)O)NC(=O)[C@H](CCC(N)=O)NC(=O)[C@@H](NC(=O)[C@H](CCC(=O)O)NC(=O)[C@H](CCC(=O)O)NC(=O)[C@H](CCC(=O)O)NC(=O)[C@@H](N)[C@@H](C)O)C(C)C)[C@@H](C)O)C(=O)O [CFTR10, reference compound]

Ki ([1]; SD): 130 ± 48 µM
Ki ([3]; SD): 38.6 ± 7.7 µM
Ki ([2]; SD): 24.5 ± 1.9 µM
Ki ([4]; SD): 19.8 ± 2.7 µM
Molecule: CSCC[C@H](NC(=O)[C@H](CC(C)C)NC(=O)CNC(=O)[C@H](CC(N)=O)NC(=O)[C@H](C)N)C(=O)N[C@@H](CCC(N)=O)C(=O)N[C@H](C(=O)N[C@@H](CO)C(=O)N[C@@H](CCCCN)C(=O)N[C@@H](CC(C)C)C(=O)O)[C@@H](C)O [SSR5_10, reference compound]

Ki (iCAL366): > 5000 µM
Ki (iCAL3610): > 5000 µM
Ki (iCAL066): 245 µM
Ki (iCAL056): 806 µM
Ki (SSR56): 31.7 µM
Ki (CFTR10): 1.1 µM
Ki (SSR510): 38.6 µM
Ki (iCAL368): 516 µM
Ki (iCAL356): 496 µM
Kd (F*-iCAL36): > 1000 µM
B2: NHERF2 PDZ1 (protein)
chain: RPRLCRLVRGEQGYGFHLHGEKGRRGQFIRRVEPGSPAEAAALRAGDRLVEVNGVNVEGETHHQVVQRIKAVEGQTRLLVVDQETD

Ki (iCAL366): > 5000 µM
Ki (iCAL3610): > 5000 µM
Ki (iCAL066): 2400 µM
Ki (iCAL056): 1700 µM
Ki (SSR56): 50.2 µM
Ki (CFTR10): 1.9 µM
Ki (SSR510): 130 µM
Ki (iCAL368): > 5000 µM
Ki (iCAL356): > 5000 µM
Kd (F*-iCAL36): > 1000 µM
B3: NHERF1 PDZ2 (protein)
chain: RPRLCTMKKGPSGYGFNLHSDKSKPGQFIRSVDPDSPAEASGLRAQDRIVEVNGVCMEGKQHGDVVSAIRAGGDETKLLVVDRETDE
